According to ChEMBL document CHEMBL5674884, “Ezh2 inhibition in Kras-driven lung cancer amplifies inflammation and associated vulnerabilities” (J Exp Med, 2018):
The source made the active and inactive calls.

Legend:
[1] = test system: NSCLC; assay: Inhibition of colony formation in mouse NSCLC cell expressing Kras G12D/+ at 100 nM; type: functional, cell-based
How it was run: (§1)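 Kras G12D/+;Trp53-/- cells treated with 100 nM GSK343 or GSK669 for 5 d, with or without dox, then replated at 250 or 500 cells per well for colony formation under continued treatment. Cell numbers taken relative to controls; colony size quantified automatically. Three independent experiments.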

[2] = test system: NSCLC; assay: Induction of cell cycle arrest in mouse NSCLC cell infected with dox-inducible EZH2 shRNA assessed as accumulation of cells at G0/G1 phase at 100 nM in presence of […] by FACS analysis; type: functional, cell-based
How it was run: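 Kras G12D/+;Trp53-/- cells carrying dox-inducible EZH2 shRNA treated with or without dox and 100 nM GSK343 for 3 d. Cells then pulsed 45 min with 10 uM BrdU and stained with anti-BrdU-FITC and propidium iodide (5 ug/ml) with RNaseA, then analyzed by FACS. Three independent experiments; Student's t test.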

[3] = test system: NSCLC; assay: Antiproliferative activity in mouse NSCLC cell expressing Kras G12D/+ assessed reduction in cell viability at 100 nM; type: functional, cell-based; how it was run: as §1
[4] = biological target: Histone-lysine N-methyltransferase EZH2 (Mus musculus) (UniProt Q61188); assay: Inhibition of Ezh2 in mouse NSCLC cells at 100 nM in presence of […] by immunoblot analysis; type: cell-based
[5] = biological target: Histone-lysine N-methyltransferase EZH2 (Mus musculus) (UniProt Q61188); assay: Inhibition of Ezh2 in mouse NSCLC cells infected with dox-inducible EZH2 shRNA assessed vinculin expression at 100 nM in presence of […] by immunoblot analysis; type: cell-based
[6] = biological target: Histone-lysine N-methyltransferase EZH2 (Mus musculus) (UniProt Q61188); assay: Inhibition of Ezh2 in mouse NSCLC cells expressing Kras G12D/+ assessed down-regulation of H3K27me3 level at 100 nM for 120 hrs by Immunoblot analysis; type: cell-based
[7] = test system: A549; assay: Reversal of GSK126 dependent antiinflammatory activity in human A549 cells assessed as decrease in Il1ra level by qRT-PCR analysis; type: functional, cell-based
[8] = test system: A549; assay: Reversal of GSK126 dependent antiinflammatory activity in human A549 cells assessed as decrease in Ccl2 level by qRT-PCR analysis; type: functional, cell-based
[9] = test system: A549; assay: Reversal of GSK126 dependent antiinflammatory activity in human A549 cells assessed as decrease in Irak1 level by qRT-PCR analysis; type: functional, cell-based
[10] = test system: A549; assay: Reversal of GSK126 dependent antiinflammatory activity in human A549 cells assessed as decrease in IL-6 level by qRT-PCR analysis; type: functional, cell-based

Histone-lysine N-methyltransferase EZH2 (Mus musculus), sequence (Q61188 whole entry): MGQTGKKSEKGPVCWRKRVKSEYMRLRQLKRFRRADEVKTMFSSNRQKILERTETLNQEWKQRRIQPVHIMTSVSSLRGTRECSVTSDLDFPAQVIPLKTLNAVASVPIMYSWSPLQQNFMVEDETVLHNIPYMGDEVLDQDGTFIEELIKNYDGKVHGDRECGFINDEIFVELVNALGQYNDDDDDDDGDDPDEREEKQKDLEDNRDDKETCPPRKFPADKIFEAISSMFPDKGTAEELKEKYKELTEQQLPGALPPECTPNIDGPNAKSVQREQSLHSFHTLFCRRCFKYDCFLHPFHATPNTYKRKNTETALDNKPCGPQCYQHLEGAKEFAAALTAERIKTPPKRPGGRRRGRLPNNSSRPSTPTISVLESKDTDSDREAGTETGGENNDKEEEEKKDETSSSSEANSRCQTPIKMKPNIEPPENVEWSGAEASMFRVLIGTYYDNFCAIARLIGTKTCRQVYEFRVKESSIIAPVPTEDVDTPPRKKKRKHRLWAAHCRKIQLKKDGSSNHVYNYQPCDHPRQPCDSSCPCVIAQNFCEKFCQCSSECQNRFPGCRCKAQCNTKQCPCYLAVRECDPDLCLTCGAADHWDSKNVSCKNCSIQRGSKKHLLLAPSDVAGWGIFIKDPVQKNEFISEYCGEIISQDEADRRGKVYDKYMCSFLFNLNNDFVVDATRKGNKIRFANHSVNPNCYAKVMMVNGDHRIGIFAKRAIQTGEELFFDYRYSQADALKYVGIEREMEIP

CCCc1cc(C)[nH]c(=O)c1CNC(=O)c1cc(-c2ccnc(N3CCN(C)CC3)c2)cc2c1cnn2C(C)C
active: inhibition [1] | Activity [2] | Activity [3] | inhibition [4] | inhibition [5] | inhibition [6]

CC(C)(C)c1cnc(CSc2cnc(NC(=O)C3CCNCC3)s2)o1
active: Activity [7] | Activity [8] | Activity [9] | Activity [10]
